Published values gathered from unrelated publications.
Each line is one published result; the experiments were not run side by side.
Target: Acetylcholinesterase (ACHE, Homo sapiens, UniProt P22303)
Mode: inhibitor

With `COc1ccc(OC)c(C=NNC(=O)c2cc(-c3cn(C)c4ccccc34)on2)c1` the IC50 was over 100 µM (enzyme activity).
`O=[N+]([O-])c1c[nH]c(-c2n[nH]c(=S)n2/N=C/c2ccc(Cl)cc2[N+](=O)[O-])c1` gave an IC50 of 15.1 µM (enzyme activity, Ellman).
`C#CCN(C)CCCCOCc1ccc(CN(C)c2c3c(nc4ccc(C)cc24)CCCC3)cc1` has an IC50 of 16.2 µM (enzyme activity, Ellman).
The IC50 of `CNC(=O)c1ccc(-c2cnn3ccc(C(=O)N(C)c4ccc(Cl)c(C(=O)OC)c4)cc23)cc1` is reported as over 30 µM (cell-free assay).
For `Cn1cc(-c2cc(C(=O)NN=Cc3ccccc3O)no2)c2ccccc21`, the IC50 was over 100 µM (enzyme activity).
With `O=C(NCCN1CCCCC1)c1cccc(F)c1` the IC50 was 1.6 µM (enzyme activity, Ellman).
`C#CCN(C)CCCCCCOc1cccc(CN(C)c2c3c(nc4ccccc24)CCCC3)c1` has an IC50 of 1.16 µM (enzyme activity, Ellman).
For `COc1ccc(S(=O)(=O)Oc2ccc(C=NNC(=O)c3ccc(F)cc3)cc2)cc1`, the IC50 was 0.0121 µM (enzyme activity, Ellman).
`O=[N+]([O-])c1c[nH]c(-c2n[nH]c(=S)n2/N=C/c2ccc(F)c(O)c2)c1` has an IC50 of 9.2 µM (enzyme activity, Ellman).
`C#CCN(C)CCCCOc1cccc(CN(C)c2c3c(nc4ccccc24)CCCC3)c1` gave an IC50 of 6.09 µM (enzyme activity, Ellman).
`COc1cccc(C(=O)NCCN2CCCCC2)c1` has an IC50 of 5.2 µM (enzyme activity, Ellman).
`Cn1cc(-c2cc(C(=O)NN=Cc3ccccc3Cl)no2)c2ccccc21` gave an IC50 of over 100 µM (enzyme activity).
`COc1ccc(S(=O)(=O)Oc2ccc3ccccc3c2C=NNC(=O)c2ccc(F)cc2)cc1` has an IC50 of 0.114 µM (enzyme activity, Ellman).
`O=C(NCCN1CCCCC1)c1cccc([N+](=O)[O-])c1` has an IC50 of 2 µM (enzyme activity, Ellman).
`O=[N+]([O-])c1c[nH]c(-c2n[nH]c(=S)n2/N=C/c2ccc(Br)c(Br)c2)c1` has an IC50 of 27.1 µM (enzyme activity, Ellman).
With `O=C(NCCN1CCCCC1)c1ccccc1[N+](=O)[O-]` the IC50 was 19 µM (enzyme activity, Ellman).
The IC50 of `C#CCN(C)CCCCCCOCc1ccc(CN(C)c2c3c(nc4ccccc24)CCCC3)cc1` is reported as 1.57 µM (enzyme activity, Ellman).
`Cn1cc(-c2cc(C(=O)NN=Cc3cccc([N+](=O)[O-])c3)no2)c2ccccc21` gave an IC50 of 45.6 µM (enzyme activity).
`C#CCN(C)CCCCCOCc1ccc(CN(C)c2c3c(nc4ccc(C)cc24)CCCC3)cc1` has an IC50 of 13.4 µM (enzyme activity, Ellman).
With `CNC(=O)c1ccc(-c2cnn3ccc(C(=O)N(C)c4ccc(Cl)c(C(=O)O)c4)cc23)cc1` the IC50 was over 30 µM (cell-free assay).
`O=[N+]([O-])c1c[nH]c(-c2n[nH]c(=S)n2/N=C/c2ccc(Cl)c(Cl)c2)c1` gave an IC50 of 14.2 µM (enzyme activity, Ellman).
For `C#CCN(C)CCCCCOc1cccc(CN(C)c2c3c(nc4ccccc24)CCCC3)c1`, the IC50 was 2.6 µM (enzyme activity, Ellman).
For `O=[N+]([O-])c1c[nH]c(-c2n[nH]c(=S)n2/N=C/c2ccc(F)cc2)c1`, the IC50 was 8.2 µM (enzyme activity, Ellman).
For `COc1cccc(C=NNC(=O)c2cc(-c3cn(C)c4ccccc34)on2)c1OC`, the IC50 was over 100 µM (enzyme activity).
With `COc1ccc(S(=O)(=O)Oc2cccc(C=NNC(=O)c3ccc(F)cc3)c2)cc1` the IC50 was 0.0895 µM (enzyme activity, Ellman).
The IC50 of `COc1ccc(/C=N/n2c(-c3cc([N+](=O)[O-])c[nH]3)n[nH]c2=S)cc1` is reported as 25.1 µM (enzyme activity, Ellman).
With `O=C(NCCN1CCCCC1)c1cccc(Cl)c1` the IC50 was 0.63 µM (enzyme activity, Ellman).
`O=[N+]([O-])c1c[nH]c(-c2n[nH]c(=S)n2/N=C/c2cc(O)cc(F)c2)c1` gave an IC50 of 8.8 µM (enzyme activity, Ellman).
`COc1ccc(S(=O)(=O)Oc2cc(OC)ccc2C=NNC(=O)c2ccc(F)cc2)cc1` gave an IC50 of 0.0919 µM (enzyme activity, Ellman).
With `O=[N+]([O-])c1c[nH]c(-c2n[nH]c(=S)n2/N=C/c2ccc(F)cc2O)c1` the IC50 was 7.1 µM (enzyme activity, Ellman).
`COc1ccccc1C(=O)NCCN1CCCCC1` gave an IC50 of 4.7 µM (enzyme activity, Ellman).
